Results pooled from the literature.
Each line is one published result; the experiments were not run side by side.
KIT T670I/V559D: Mast/stem cell growth factor receptor Kit (KIT, Homo sapiens, UniProt P10721, T670I/V559D)
KIT autoinhibited: Mast/stem cell growth factor receptor Kit, autoinhibited (KIT, Homo sapiens, UniProt P10721)
KIT D816V: Mast/stem cell growth factor receptor Kit (KIT, Homo sapiens, UniProt P10721, D816V)
KIT D816H: Mast/stem cell growth factor receptor Kit (KIT, Homo sapiens, UniProt P10721, D816H)
KIT L576P: Mast/stem cell growth factor receptor Kit (KIT, Homo sapiens, UniProt P10721, L576P)
KIT: Mast/stem cell growth factor receptor Kit (KIT, Homo sapiens, UniProt P10721)
KIT A829P: Mast/stem cell growth factor receptor Kit (KIT, Homo sapiens, UniProt P10721, A829P)
KIT V559D/V654A: Mast/stem cell growth factor receptor Kit (KIT, Homo sapiens, UniProt P10721, V559D/V654A)
KIT V559D: Mast/stem cell growth factor receptor Kit (KIT, Homo sapiens, UniProt P10721, V559D)

CS(=O)(=O)N1CCCC(NC(=O)[C@H](CCC2CCCCC2)NC(=O)c2ccc(CNc3ncnc4c3nnn4-c3ccccc3)cc2)C1 (stereo partly shown)  remaining binding (KIT T670I/V559D; cell-free assay; competition with immobilised ligand; 0.1 µM): 100%
C[C@@H](c1ccc(-n2cnc3c(N)ncnc32)cc1)N1CCc2nn(C)c(Cc3ccccc3)c2C1=O  remaining binding (KIT T670I/V559D; binding; competition with immobilised ligand; 0.1 µM): 99%
COc1cnc(Nc2cccc(S(N)(=O)=O)c2)nc1N1CCN(c2ccccc2)CC1  remaining binding (KIT autoinhibited; binding; competition with immobilised ligand; 1 µM): 90%
O=C(NCC1CCOCC1)c1n[nH]cc1NC(=O)c1c(F)cccc1F  remaining binding (KIT autoinhibited; binding; competition with immobilised ligand; 1 µM): 100%
Cc1cnc(Nc2ccc(C(=O)N3CCC(N4CCCC4)CC3)cc2)nc1-c1cc2ccccc2s1  remaining binding (KIT D816V; binding; competition with immobilised ligand; 1 µM): 5.2%
COc1ncc2cc3ccccc3nc2c1C#N  remaining binding (KIT D816H; cell-free assay; competition with immobilised ligand; 5 µM): 100%
CNC(=O)[C@@H]1CC[C@@H](n2c(-c3ccc4cnccc4c3)nc3ccc(C(=O)NCc4cccc(C(N)=O)c4)cc32)C1  remaining binding (KIT L576P; binding; competition with immobilised ligand; 1 µM): 99%
c1cncc(-c2cccc(Nc3nccc(NC4CCCCC4)n3)c2)c1  remaining binding (KIT; binding; competition with immobilised ligand; 10 µM): 3.8%
Nc1ncc2c(n1)-c1c([nH]c3ccc(C#CC4CC4)cc13)CCCC2  remaining binding (KIT A829P; binding; competition with immobilised ligand; 1 µM): 72%
CN1CCN(c2ccc(Nc3nccc(-c4cccc([N+](=O)[O-])c4)n3)cc2C(F)(F)F)CC1  remaining binding (KIT D816H; binding; 10 µM): 2.8%
O=C(NCCCN1CCOCC1)c1ccc(Nc2nccc(-c3cc4ccccc4s3)n2)cc1  remaining binding (KIT V559D/V654A; binding; competition with immobilised ligand; 1 µM): 56%
N[C@H]1CCN(c2nccc(-c3cnn4ncccc34)n2)C1  remaining binding (KIT V559D; binding; 1 µM): 87%
O=C(NS(=O)(=O)c1ccc(NCC2CCOCC2)c([N+](=O)[O-])c1)c1ccc(N2CCN(Cc3ccc(C(F)(F)F)cc3-c3ccc(Cl)cc3)CC2)cc1Oc1cnc2[nH]ccc2c1  remaining binding (KIT V559D; cell-free assay; competition with immobilised ligand; 1 µM): 100%
CN(C)c1nccc(-c2cnc3ncccn23)n1  remaining binding (KIT; binding; 1 µM): 69%
Cc1c(C(=O)O)cc(-c2ccc(C3CCNCC3)cc2)c2ccc(-c3ccc(C(F)(F)F)cc3)cc12  remaining binding (KIT V559D; binding; competition with immobilised ligand; 1 µM): 100%
C[C@@H]1CCN(c2nccc(-c3cnn4ncccc34)n2)C1  remaining binding (KIT V559D/V654A; binding; 1 µM): 79%
C[C@@]1(Cc2ccc(C#N)cc2)C(=O)N(c2cc(Cl)cc(Cl)c2)c2ncc(C(=O)NC3(c4nc(C5CCC5)no4)CC3)n21  remaining binding (KIT V559D; cell-free assay; competition with immobilised ligand; 1 µM): 99%
CCN1CCN(Cc2ccc(C(=O)Nc3ccc(C)c(Oc4ccc5c(c4)CC(=O)N5)c3)cc2C(F)(F)F)CC1  remaining binding (KIT; binding; competition with immobilised ligand; 1 µM): 0.85%
CN1CCN(c2ccc(Nc3nccc(-c4ccccc4)n3)cc2C(F)(F)F)CC1  remaining binding (KIT L576P; binding; 10 µM): 0.45%
O=C(c1ccc(Nc2ncc(Cl)c(-c3cc4ccccc4s3)n2)cc1)N1CCC(N2CCCC2)CC1  remaining binding (KIT L576P; binding; competition with immobilised ligand; 1 µM): 4.5%
C=CC(=O)N1CCC(C(=O)NCC(=O)N2CCN(c3nc(-c4cnc(N)nc4C(F)F)nc(N4CCOCC4)n3)CC2)CC1  remaining binding (KIT T670I/V559D; binding; competition with immobilised ligand; 1 µM): 82%
CC(=O)N1CCC(c2ccc(C(=O)NC3=NCCN3)cc2C(F)(F)F)CC1  remaining binding (KIT D816V; cell-free assay; competition with immobilised ligand; 1 µM): 91%
Cc1cnn2ncc(-c3ccnc(N(C)C)n3)c2c1  remaining binding (KIT D816V; binding; 1 µM): 100%
O=C(c1ccc(Nc2nccc(-c3cc4ccccc4s3)n2)cc1)N1CCC(N2CCCC2)CC1  remaining binding (KIT D816V; binding; competition with immobilised ligand; 1 µM): 15%
CC(C)(C)c1ccc(-c2nc(CBr)nn2-c2cccc(O)c2)cc1  remaining binding (KIT T670I/V559D; cell-free assay; competition with immobilised ligand; 10 µM): 95%
O=C(c1ccc(Nc2ncc(Cl)c(-c3ccc(Cl)s3)n2)cc1)N1CCC(N2CCCC2)CC1  remaining binding (KIT A829P; binding; competition with immobilised ligand; 1 µM): 4.3%
COc1ccc2c(c1)O[C@@H](c1ccc(OC)c(OC)c1)C[C@H]2NC(=O)C1(c2ccc3c(c2)OC(F)(F)O3)CC1  remaining binding (KIT A829P; cell-free assay; competition with immobilised ligand; 1 µM): 75%
CN(C)c1nccc(-c2cnn3ncccc23)n1  remaining binding (KIT autoinhibited; binding; 1 µM): 88%
O=C(Nc1c[nH]nc1C(=O)NC1CCNCC1)c1cc(F)cc(F)c1  remaining binding (KIT V559D; binding; competition with immobilised ligand; 1 µM): 100%
N#Cc1ccccc1CSc1nnc2c(n1)[nH]c1ccccc12  remaining binding (KIT; binding; competition with immobilised ligand; 10 µM): 100%
O=C(NCCCN1CCOCC1)c1ccc(Nc2ncc(Cl)c(-c3ccc(Cl)s3)n2)cc1  remaining binding (KIT A829P; binding; competition with immobilised ligand; 1 µM): 16%
CN(CCCC(F)(F)F)c1nccc(-c2cnn3ncccc23)n1  remaining binding (KIT D816H; binding; 1 µM): 77%
COc1cnc(Nc2cccc(S(N)(=O)=O)c2)nc1N1CCN(c2ccccc2)C(=O)C1  remaining binding (KIT V559D/V654A; binding; competition with immobilised ligand; 1 µM): 97%
c1cnn2ncc(-c3ccnc(N4CCC45COC5)n3)c2c1  remaining binding (KIT V559D; binding; 1 µM): 78%
O=C(O)[C@@H]1[C@@H](Cn2nnc3ccccc3c2=O)CC[C@H]1C(=O)c1ccc(OCCC2CCOCC2)cc1  remaining binding (KIT D816H; cell-free assay; competition with immobilised ligand; 1 µM): 68%
CC1CCCN1c1nccc(-c2cnn3ncccc23)n1 (stereo not shown)  remaining binding (KIT V559D/V654A; binding; 1 µM): 100%
CCCCN(CCCC)C(=O)CN1C[C@H](c2cc(OC)c3c(c2)OCO3)[C@@H](C(=O)O)[C@@H]1CC(C)(C)CCC  remaining binding (KIT D816V; cell-free assay; competition with immobilised ligand; 1 µM): 100%
